Experimental data reported in ChEMBL document CHEMBL2440018 (J Med Chem, 2013).
The source made the active and inactive calls. The calls are words filed in the database; no cut-off is given here.

Columns and labels:
Brain [1] = experiment: AUC (0 to infinity) in C57Bl/6J mouse brain assessed as 4-(4-(thiiran-2-ylmethylsulfonyl)phenoxy)phenol at 25 mg/kg, sc; type: ADME, organism-based; parameters: time infinity, dose 25 mg/kg, route subcutaneous; details: in vivo
How it was run: (§1)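 Mice were dosed sc once at 25 mg/kg; plasma and perfused brain (n = 3 per time point) were quantified by UPLC/ESI-MRM. AUC0-last came from the mean concentration-time curve by the trapezoidal rule, and AUC0-∞ = AUC0-last + Clast/k. α and β half-lives came from linear regression on the linear portion of the concentration-time data, with t1/2 = ln2/k.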

Plasma [2] = experiment: Metabolic stability in C57Bl/6J mouse plasma assessed as formation of 4-(4-(thiiran-2-ylmethylsulfonyl)phenoxy)phenol at 25 mg/kg, sc measured at 10 to 240 mins; type: ADME, organism-based; parameters: dose 25 mg/kg, route subcutaneous; details: in vivo
How it was run: (§2)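 Female C57Bl/6J mice (6–8 weeks, 16–19 g) received a single 100 µL sc dose equivalent to 25 mg/kg, in 10% DMSO/25% Tween 80/65% water or 80% propylene glycol/20% DMSO. Terminal heparinised vena cava blood gave plasma, and saline-perfused whole brain was taken; n = 3 per time point. Acetonitrile extracts with internal standard were run by UPLC/ESI-MRM against matrix calibration curves, linear 0.05–5 µM.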

Brain [3] = experiment: Elimination half life in C57Bl/6J mouse brain assessed as 4-(4-(thiiran-2-ylmethylsulfonyl)phenoxy)phenol at 25 mg/kg, sc; type: ADME, organism-based; parameters: dose 25 mg/kg, route subcutaneous; details: in vivo; how it was run: as §1
Plasma [4] = experiment: Primary phase half life in C57Bl/6J mouse plasma assessed as 4-(4-(thiiran-2-ylmethylsulfonyl)phenoxy)phenol at 25 mg/kg, sc; type: ADME, organism-based; parameters: dose 25 mg/kg, route subcutaneous; details: in vivo; how it was run: as §1
Neutrophil collagenase = Neutrophil collagenase (Homo sapiens, UniProt P22894); experiment: Inhibition of human recombinant MMP-8 catalytic domain using […] as substrate by fluorescence spectrophotometric analysis
Chain of Neutrophil collagenase (P22894 whole entry, the tested form may be a part): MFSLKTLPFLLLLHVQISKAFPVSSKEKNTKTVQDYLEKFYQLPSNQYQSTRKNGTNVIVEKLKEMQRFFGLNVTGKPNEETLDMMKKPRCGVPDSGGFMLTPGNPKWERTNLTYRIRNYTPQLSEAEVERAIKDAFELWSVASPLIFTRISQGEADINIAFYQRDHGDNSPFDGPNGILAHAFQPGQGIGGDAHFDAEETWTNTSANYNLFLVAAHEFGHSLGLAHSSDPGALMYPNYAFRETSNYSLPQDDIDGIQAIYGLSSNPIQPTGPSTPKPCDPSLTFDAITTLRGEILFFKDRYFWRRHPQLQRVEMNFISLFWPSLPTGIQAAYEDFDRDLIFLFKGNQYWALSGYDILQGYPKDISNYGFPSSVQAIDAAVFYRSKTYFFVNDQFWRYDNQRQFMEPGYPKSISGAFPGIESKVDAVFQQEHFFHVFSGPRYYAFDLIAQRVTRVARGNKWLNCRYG

Liver [5] = experiment: Metabolic stability in rat liver S9 fraction assessed as formation of 4-(4-(thiiran-2-ylmethylsulfonyl)phenoxy)phenol at 50 uM after 30 mins by reversed-phase LC/MS analysis; type: ADME, subcellular; details: s9, 0.5 h
How it was run: (§3)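 50 µM compound was incubated with rat liver S9 (1.0 mg) and 0.5 mM NADPH in 50 mM potassium phosphate, pH 7.4, at 37 °C for 30 min. The reaction was stopped with one volume of acetonitrile and centrifuged. Metabolites in the supernatant were identified by reversed-phase LC/ESI-QTOF mass spectrometry.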

[6] = target: Matrix metalloproteinase-14 (Homo sapiens, UniProt P50281); experiment: Inhibition of human recombinant MMP-14 catalytic domain using MOCAcPLGLA2pr(Dnp)AR-NH2 as substrate by fluorescence spectrophotometric analysis
Plasma [7] = experiment: Plasma concentration in C57Bl/6J mouse assessed as 4-(4-(thiiran-2-ylmethylsulfonyl)phenoxy)phenol at 25 mg/kg, sc measured at 4 hrs by reversed phase UPLC/ESI-MRM analysis; type: ADME, organism-based; parameters: dose 25 mg/kg, route subcutaneous; details: in vivo; how it was run: as §2
[8] = target: T1, Interstitial collagenase (Homo sapiens) (UniProt P03956); experiment: Inhibition of human recombinant MMP-1 catalytic domain at 50 uM by fluorescence spectrophotometric analysis relative to control
T1 sequence (whole entry): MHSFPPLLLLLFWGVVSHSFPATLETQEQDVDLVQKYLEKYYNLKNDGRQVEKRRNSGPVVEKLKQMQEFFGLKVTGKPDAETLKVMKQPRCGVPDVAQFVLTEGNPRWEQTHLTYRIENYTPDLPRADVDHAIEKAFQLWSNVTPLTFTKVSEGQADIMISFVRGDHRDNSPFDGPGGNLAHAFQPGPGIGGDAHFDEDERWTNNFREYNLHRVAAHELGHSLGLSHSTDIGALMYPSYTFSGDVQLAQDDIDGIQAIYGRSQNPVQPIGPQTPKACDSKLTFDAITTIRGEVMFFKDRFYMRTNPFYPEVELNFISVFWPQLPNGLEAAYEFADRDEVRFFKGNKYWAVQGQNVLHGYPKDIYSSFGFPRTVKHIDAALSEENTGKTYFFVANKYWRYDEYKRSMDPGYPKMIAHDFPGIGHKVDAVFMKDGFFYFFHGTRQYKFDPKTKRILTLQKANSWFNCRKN

[9] = target: MMP-2/MMP-9 (Homo sapiens) (UniProt P08253+P14780); experiment: Selectivity ratio of Ki for human recombinant MMP-9 catalytic domain to Ki for human recombinant MMP-2
Plasma [10] = experiment: Elimination half life in C57Bl/6J mouse plasma assessed as 4-(4-(thiiran-2-ylmethylsulfonyl)phenoxy)phenol at 25 mg/kg, sc; type: ADME, organism-based; parameters: dose 25 mg/kg, route subcutaneous; details: in vivo; how it was run: as §1
[11] = target: Stromelysin-1 (Homo sapiens) (UniProt P08254); experiment: Inhibition of human recombinant MMP-3 catalytic domain at 50 uM by fluorescence spectrophotometric analysis relative to control
Plasma [12] = experiment: Plasma concentration in C57Bl/6J mouse assessed as 4-(4-(thiiran-2-ylmethylsulfonyl)phenoxy)phenol at 25 mg/kg, sc measured at 10 mins by reversed phase UPLC/ESI-MRM analysis; type: ADME, organism-based; parameters: dose 25 mg/kg, route subcutaneous; details: in vivo; how it was run: as §2
Plasma [13] = experiment: AUC (0 to last) in C57Bl/6J mouse plasma assessed as 4-(4-(thiiran-2-ylmethylsulfonyl)phenoxy)phenol at 25 mg/kg, sc; type: ADME, organism-based; parameters: time 0 - last, dose 25 mg/kg, route subcutaneous; details: in vivo; how it was run: as §1
Plasma [14] = experiment: AUC (0 to infinity) in C57Bl/6J mouse plasma assessed as 4-(4-(thiiran-2-ylmethylsulfonyl)phenoxy)phenol at 25 mg/kg, sc; type: ADME, organism-based; parameters: time infinity, dose 25 mg/kg, route subcutaneous; details: in vivo; how it was run: as §1
Liver [15] = experiment: Metabolic stability in rat liver S9 fraction assessed as formation of Ethyl-carbamic acid 4-[4-(1-oxo-1lambda4-thiiran-2-ylmethanesulfonyl)-phenoxy]-phenyl ester at 50 uM after 30 mins by reversed-phase LC/MS analysis; type: ADME, subcellular; details: s9, 0.5 h; how it was run: as §3
[16] = target: T2, Matrilysin (Homo sapiens) (UniProt P09237); experiment: Inhibition of human recombinant MMP-7 at 50 uM by fluorescence spectrophotometric analysis relative to control
T2 sequence (whole entry): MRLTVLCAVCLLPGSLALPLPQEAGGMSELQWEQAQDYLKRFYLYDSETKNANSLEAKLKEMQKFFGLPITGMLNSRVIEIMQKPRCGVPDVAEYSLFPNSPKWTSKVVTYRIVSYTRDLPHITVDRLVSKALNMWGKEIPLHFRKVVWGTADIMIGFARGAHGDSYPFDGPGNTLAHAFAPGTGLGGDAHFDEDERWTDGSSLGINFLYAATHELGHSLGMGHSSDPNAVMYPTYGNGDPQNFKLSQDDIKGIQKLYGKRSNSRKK

Liver [17] = experiment: Metabolic stability in rat liver S9 fraction assessed as formation of 4-(4-(ethylcarbamoyloxy)phenoxy)benzenesulfinic acid at 50 uM after 30 mins by reversed-phase LC/MS analysis; type: ADME, subcellular; details: s9, 0.5 h; how it was run: as §3
[18] = target: 72 kDa type IV collagenase (Homo sapiens, UniProt P08253); experiment: Inhibition of human recombinant MMP-2 using MOCAcPLGLA2pr(Dnp)AR-NH2 as substrate by fluorescence spectrophotometric analysis
Chain of 72 kDa type IV collagenase (P08253 whole entry): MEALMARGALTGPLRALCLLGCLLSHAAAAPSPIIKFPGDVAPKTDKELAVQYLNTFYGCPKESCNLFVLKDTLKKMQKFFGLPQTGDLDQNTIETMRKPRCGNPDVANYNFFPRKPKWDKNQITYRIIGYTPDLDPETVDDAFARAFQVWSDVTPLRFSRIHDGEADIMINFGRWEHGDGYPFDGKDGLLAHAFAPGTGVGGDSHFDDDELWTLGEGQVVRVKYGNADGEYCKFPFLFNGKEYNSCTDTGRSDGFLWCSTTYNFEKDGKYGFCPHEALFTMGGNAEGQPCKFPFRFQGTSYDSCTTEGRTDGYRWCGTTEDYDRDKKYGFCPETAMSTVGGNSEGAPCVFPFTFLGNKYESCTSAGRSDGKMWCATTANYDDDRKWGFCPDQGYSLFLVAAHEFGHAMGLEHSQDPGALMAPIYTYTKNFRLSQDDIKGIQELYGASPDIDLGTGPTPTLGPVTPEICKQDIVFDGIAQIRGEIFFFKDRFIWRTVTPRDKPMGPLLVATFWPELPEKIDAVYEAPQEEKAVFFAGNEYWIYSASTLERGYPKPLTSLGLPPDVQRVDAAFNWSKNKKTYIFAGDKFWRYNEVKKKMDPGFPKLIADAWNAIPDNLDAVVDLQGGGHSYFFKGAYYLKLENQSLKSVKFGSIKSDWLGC

Brain [19] = experiment: Drug uptake in C57Bl/6J mouse brain assessed as 4-(4-(thiiran-2-ylmethylsulfonyl)phenoxy)phenol measured per mg of tissue at 25 mg/kg, sc measured at 4 hrs by reversed phase UPLC/ESI-MRM analysis; type: ADME, organism-based; parameters: dose 25 mg/kg, route subcutaneous; details: in vivo; how it was run: as §2
[20] = target: MMP-2/MMP-14 (Homo sapiens) (UniProt P50281+P08253); experiment: Selectivity ratio of Ki for human recombinant MMP-14 catalytic domain to Ki for human recombinant MMP-2
Homo sapiens = species on record: Homo sapiens; experiment: Selectivity ratio of Ki for human recombinant MMP-8 catalytic domain to Ki for human recombinant MMP-2
[21] = target: Matrix metalloproteinase-9 (Homo sapiens, UniProt P14780); experiment: Inhibition of human recombinant MMP-9 catalytic domain using MOCAcPLGLA2pr(Dnp)AR-NH2 as substrate by fluorescence spectrophotometric analysis
Chain of Matrix metalloproteinase-9 (P14780 whole entry, the tested form may be a part): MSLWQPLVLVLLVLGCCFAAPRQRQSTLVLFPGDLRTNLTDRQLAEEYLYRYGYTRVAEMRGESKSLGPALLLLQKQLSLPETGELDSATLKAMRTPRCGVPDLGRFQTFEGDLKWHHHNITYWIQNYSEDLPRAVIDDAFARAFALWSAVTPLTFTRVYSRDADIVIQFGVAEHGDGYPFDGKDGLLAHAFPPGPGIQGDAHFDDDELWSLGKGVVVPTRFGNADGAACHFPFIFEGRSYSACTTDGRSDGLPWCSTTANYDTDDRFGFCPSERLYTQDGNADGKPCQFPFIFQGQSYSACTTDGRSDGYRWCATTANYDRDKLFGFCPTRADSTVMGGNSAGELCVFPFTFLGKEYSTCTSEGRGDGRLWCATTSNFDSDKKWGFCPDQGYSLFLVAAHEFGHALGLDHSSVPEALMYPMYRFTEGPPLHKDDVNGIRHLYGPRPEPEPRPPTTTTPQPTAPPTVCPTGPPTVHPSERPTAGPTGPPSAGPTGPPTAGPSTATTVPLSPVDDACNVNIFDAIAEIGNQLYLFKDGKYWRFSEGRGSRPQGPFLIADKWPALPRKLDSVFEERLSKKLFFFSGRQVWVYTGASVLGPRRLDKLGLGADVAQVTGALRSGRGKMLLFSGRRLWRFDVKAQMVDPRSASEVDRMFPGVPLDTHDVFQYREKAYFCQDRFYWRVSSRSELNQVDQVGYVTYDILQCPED

Brain [22] = experiment: AUC (0 to last) in C57Bl/6J mouse brain assessed as 4-(4-(thiiran-2-ylmethylsulfonyl)phenoxy)phenol at 25 mg/kg, sc; type: ADME, organism-based; parameters: dose 25 mg/kg, route subcutaneous; details: in vivo; how it was run: as §1
Liver [23] = experiment: Half life in rat liver S9 fraction at 10 uM by reversed-phase UPLC/ESI-MRM analysis; type: ADME, subcellular; details: s9, 10 µM
How it was run: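 Male rat liver S9 (1.0 mg) with 0.5 mM NADPH and 10 µM compound (both final) in 50 mM potassium phosphate, pH 7.4, at 37 °C, sampled over time. Aliquots were stopped with acetonitrile containing internal standard, and the supernatant was run by UPLC/ESI-MRM. Half-lives used first-order kinetics on peak-area ratios to internal standard.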

[24] = Ratio of AUC in brain to plasma in C57Bl/6J mouse assessed as 4-(4-(thiiran-2-ylmethylsulfonyl)phenoxy)phenol at 25 mg/kg, sc; type: ADME, organism-based; parameters: dose 25 mg/kg, route subcutaneous
Brain [25] = experiment: Drug uptake in C57Bl/6J mouse brain assessed as 4-(4-(thiiran-2-ylmethylsulfonyl)phenoxy)phenol measured per mg of tissue at 25 mg/kg, sc measured at 20 mins by reversed phase UPLC/ESI-MRM analysis; type: ADME, organism-based; parameters: dose 25 mg/kg, route subcutaneous; details: in vivo; how it was run: as §2
Brain [26] = experiment: Metabolic stability in C57Bl/6J mouse brain assessed as formation of 4-(4-(thiiran-2-ylmethylsulfonyl)phenoxy)phenol at 25 mg/kg, sc measured at 10 to 240 mins; type: ADME, organism-based; parameters: dose 25 mg/kg, route subcutaneous; details: in vivo; how it was run: as §2
Liver [27] = experiment: Metabolic stability in rat liver S9 fraction assessed as formation of 4-(4-(methoxycarbonylamino)phenoxy)benzenesulfinic acid at 50 uM after 30 mins by reversed-phase LC/MS analysis; type: ADME, subcellular; details: s9, 0.5 h; how it was run: as §3
Liver [28] = experiment: Metabolic stability in rat liver S9 fraction assessed as formation of 4-(4-(thiiran-2-ylmethylsulfonyl)phenoxy)aniline at 50 uM after 30 mins by reversed-phase LC/MS analysis; type: ADME, subcellular; details: s9, 0.5 h; how it was run: as §3
Liver [29] = experiment: Metabolic stability in rat liver S9 fraction assessed as formation of {4-[4-(1-Oxo-1lambda4-thiiran-2-ylmethanesulfonyl)-phenoxy]-phenyl}-carbamic acid methyl ester at 50 uM after 30 mins by reversed-phase LC/MS analysis; type: ADME, subcellular; details: s9, 0.5 h; how it was run: as §3

Compound: CCNC(=O)Oc1ccc(Oc2ccc(S(=O)(=O)CC3CS3)cc2)cc1 (stereo not drawn)
- AUC (Brain [1]): 129 pmol·min/mg
- Stability (Plasma [2]): Unstable
- beta t1/2 (Brain [3]): 8.88 h
- alphat1/2 (Plasma [4]): 41.3 min
- Ki (Neutrophil collagenase): 15 µM
- Stability (Liver [5]): Unstable
- Ki [6]: 17 µM
- concentration (Plasma [7]): 114 nM
- inhibition [8]: inactive
- Ratio Ki [9]: 20
- beta t1/2 (Plasma [10]): 7.7 h
- inhibition [11]: 37%
- concentration (Plasma [12]): 1240 nM
- AUClast (Plasma [13]): 54 µM·min
- AUC (Plasma [14]): 69.9 µM·min
- Stability (Liver [15]): Unstable
- inhibition [16]: inactive
- Stability (Liver [17]): Unstable
- Ki [18]: 0.55 µM
- Drug uptake (Brain [19]): 0.255 pmol
- Ratio Ki [20]: 20
- Ratio Ki (Homo sapiens): 20
- Ki [21]: 12 µM
- AUClast (Brain [22]): 88.8 pmol·min/mg
- t1/2 (Liver [23]): 0.38 h
- Ratio AUC [24]: 1.64
- Drug uptake (Brain [25]): 1.35 pmol
- Stability (Brain [26]): Unstable

Compound: COC(=O)Nc1ccc(Oc2ccc(S(=O)(=O)CC3CS3)cc2)cc1 (stereo not drawn)
- Ki [6]: 2.6 µM
- inhibition [8]: inactive
- Ratio Ki [9]: 2
- inhibition [11]: 38%
- Stability (Liver [27]): Unstable
- inhibition [16]: inactive
- Stability (Liver [28]): Unstable
- Ki [18]: 0.05 µM
- Stability (Liver [29]): Unstable
- t1/2 (Liver [23]): 0.293 h
